ChEMBL document CHEMBL5321288, “Proteolytically Stable Diaza-Peptide Foldamers Mimic Helical Hot Spots of Protein-Protein Interactions and Act as Natural Chaperones” (J Med Chem, 2023)
The source made the active and inactive calls. No cut-off for these calls is given here. Starred links: 1 amine or outer side, 2 acyl side, 3 side chain; linkers in the order of their positions; H or OH if unused. Non-standard residues stand in square brackets, D forms with d. Residues, ends and D or L forms follow the SMILES beside them. *: point of attachment. X3 = C[C@H](O)CN(N[*:1])C(=O)NN(CCCCN)C(=O)[*:2]; X2 = CC(C)CN(NC(=O)N(C)N[*:1])C(=O)[*:2]; X1 = C[C@H](O)CN(N)C(=O)NN(CCCCN)C(=O)*

Columns and labels:
[1] = biological target: Amyloid-beta precursor protein (Homo sapiens) (UniProt P05067); experiment: Inhibition of Amyloid beta (1 to 42) (unknown origin) aggregation assessed as extension of time of the half aggregation at 10 to 1 ratio of compound to amyloid beta (1 to 42) incubated for 48 hrs fluorescence-detected ThT-binding assay; parameters: scale not given: the % may be the effect or the level left
[2] = biological target: Amyloid-beta precursor protein (Homo sapiens) (UniProt P05067); experiment: Inhibition of Amyloid beta (1 to 42) (unknown origin) aggregation assessed as reduction in experimental fluorescence platea at 10 to 1 ratio of compound to amyloid beta (1 to 42) incubated for 48 hrs fluorescence-detected ThT-binding assay; parameters: scale not given: the % may be the effect or the level left
[3] = biological target: T1, Islet amyloid polypeptide (Homo sapiens) (UniProt P10997); experiment: Inhibition of hIAPP aggregation assessed as ThT fluorescence intensity at 10 to 1 ratio of compound to hIAPP by ThT fluorescence spectroscopy
T1 sequence (whole entry): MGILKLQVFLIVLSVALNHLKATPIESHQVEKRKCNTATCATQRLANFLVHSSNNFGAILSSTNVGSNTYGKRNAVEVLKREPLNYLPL

[4] = Apparent permeability of the compound in apical to basolateral side in rat blood-brain barrier model at 5 uM; type: ADME, tissue-based; details: not told
In short: (§1)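 Rat in vitro BBB model; peptide applied at 5 or 10 μM, co-incubated with Lucifer yellow as integrity standard, solutions in low-binding tubes. Transport measured apical-to-basal and basal-to-apical, in triplicate. Apical and basal samples quantified by LC-MS/MS to give apparent permeability (Papp).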

[5] = Apparent permeability of the compound in apical to basolateral side in rat blood-brain barrier model at 10 uM; type: ADME, tissue-based; details: not told; in short: as §1
[6] = Cytotoxicity against rat brain endothelial cells assessed as viability at 1 to 100 ug/ml measured after 1 hr by MTT assay; type: toxicity, cell-based; details: endothelial cell, dose 1-100 µg/ml
[7] = biological target: Amyloid-beta precursor protein (Homo sapiens) (UniProt P05067); experiment: Inhibition of Amyloid beta (1 to 42) (unknown origin) fibril formation assessed as decrease in factor of rate constants of secondary nucleation(k2)/elongation(K+) at 10 to 1 ratio of compound to amyloid beta (1 to 42) incubated for 48 hrs ThT assay
[8] = biological target: Amyloid-beta precursor protein (Homo sapiens) (UniProt P05067); experiment: Inhibition of Amyloid beta (1 to 42) (unknown origin) fibril formation assessed as decrease in factor of rate constants of secondary nucleation(k2)/elongation(K+) at 1 to 1 ratio of compound to amyloid beta (1 to 42) incubated for 48 hrs ThT assay
[9] = biological target: Amyloid-beta precursor protein (Homo sapiens) (UniProt P05067); experiment: Inhibition of Amyloid beta (1 to 42) (unknown origin) fibril formation assessed as decrease in parallel beta sheet content at 125 uM measured upto 5 hrs by CD analysis
In short: (§2)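 CD at 25 °C, 195–250 nm, 0.1 cm cell, 50 nm/min, 0.1 nm resolution, five scans averaged. Aβ1-42 or Aβ1-28 at 25 μM with inhibitor at 125 μM, spectra taken at time points up to 5 h. Buffer or inhibitor spectrum subtracted, then smoothing. Secondary structure from 200–250 nm by BeStSel deconvolution.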

Homo sapiens = species: Homo sapiens; experiment: Inhibition of Amyloid beta (1 to 28) (unknown origin) fibril formation assessed as ratio of alpha-helical to beta strand at 125 uM measured upto 5 hrs by CD spectra analysis (reference value: 0.39); in short: as §2
[10] = Plasma stability in human plasma assessed as degraded peptide at 1 uM measured after 2 hrs by UPLC-MS/MS analysis; type: ADME, cell-free
In short: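 Compound at 1 μM in human plasma at 37 °C, duplicate. Sampled at 0, 15, 30, 45, 60 and 120 min. Analysed by reversed-phase UPLC, C18 at 40 °C, 4 min gradient of 0.1% formic acid in water/acetonitrile.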

Amyloid-beta precursor protein (Homo sapiens), sequence (P05067 whole entry): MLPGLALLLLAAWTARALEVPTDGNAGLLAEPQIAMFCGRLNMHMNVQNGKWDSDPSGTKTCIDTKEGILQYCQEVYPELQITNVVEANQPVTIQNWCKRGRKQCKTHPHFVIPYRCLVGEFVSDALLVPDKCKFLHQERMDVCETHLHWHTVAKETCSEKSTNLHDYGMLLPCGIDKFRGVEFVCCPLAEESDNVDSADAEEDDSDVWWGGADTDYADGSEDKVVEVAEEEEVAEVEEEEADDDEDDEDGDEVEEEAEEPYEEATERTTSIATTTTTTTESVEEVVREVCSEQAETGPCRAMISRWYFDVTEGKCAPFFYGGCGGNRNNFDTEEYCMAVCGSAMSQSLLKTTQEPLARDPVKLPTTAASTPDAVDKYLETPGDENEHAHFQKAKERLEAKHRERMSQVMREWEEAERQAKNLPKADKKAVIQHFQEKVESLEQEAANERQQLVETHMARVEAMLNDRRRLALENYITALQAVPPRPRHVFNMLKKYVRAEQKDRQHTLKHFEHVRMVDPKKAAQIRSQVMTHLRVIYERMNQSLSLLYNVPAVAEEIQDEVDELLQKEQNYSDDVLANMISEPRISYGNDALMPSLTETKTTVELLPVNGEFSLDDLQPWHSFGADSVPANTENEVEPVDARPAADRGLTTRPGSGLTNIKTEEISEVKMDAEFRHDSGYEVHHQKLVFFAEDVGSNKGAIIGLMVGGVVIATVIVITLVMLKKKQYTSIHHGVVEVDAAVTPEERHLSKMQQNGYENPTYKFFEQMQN

Row | Activity [1] [%] | Activity [2] [%] | inhibition [3] | Compound | further results
1 | 34 | 55 | – | CC(=O)N[C@H](C(=O)N[C@@H](CCCCN)C(=O)N[C@@H](CO)C(=O)NN(Cc1ccc(O)cc1)C(=O)NN(CCc1c[nH]c2ccccc12)C(=O)N[C@@H](CCCCN)C(=O)NN(C)C(=O)NN(CC(C)C)C(=O)NCC(N)=O)[C@@H](C)O | –
2 | 59 | 30 | – | CC(=O)N[C@H](C(=O)N[C@@H](CCCCN)C(=O)N[C@@H](CO)C(=O)N[C@@H](Cc1ccc(O)cc1)C(=O)N[C@@H](Cc1c[nH]c2ccccc12)C(=O)N[C@@H](CCCCN)C(=O)NN(C)C(=O)NN(CC(C)C)C(=O)NCC(N)=O)[C@@H](C)O (Ac-TKSYWK[X2]G-NH2) | –
3 | 107 | 36 | – | CC(=O)NN(C[C@H](C)O)C(=O)NN(CCCCN)C(=O)N[C@@H](CO)C(=O)N[C@@H](Cc1ccc(O)cc1)C(=O)N[C@@H](Cc1c[nH]c2ccccc12)C(=O)N[C@@H](CCCCN)C(=O)N[C@@H](C)C(=O)N[C@@H](CC(C)C)C(=O)NCC(N)=O (Ac-[X3]SYWKALG-NH2) | –
4 | 30 | 41 | inactive | CC(=O)NN(C[C@H](C)O)C(=O)NN(CCCCN)C(=O)N[C@@H](CO)C(=O)N[C@@H](Cc1ccc(O)cc1)C(=O)N[C@@H](Cc1c[nH]c2ccccc12)C(=O)N[C@@H](CCCCN)C(=O)NN(C)C(=O)NN(CC(C)C)C(=O)NCC(N)=O (Ac-[X3]SYWK[X2]G-NH2) | –
5 | 36 | 60 | – | CC(C)CN(NC(=O)N(C)NC(=O)[C@H](CCCCN)NC(=O)[C@H](Cc1c[nH]c2ccccc12)NC(=O)[C@H](Cc1ccc(O)cc1)NC(=O)[C@H](CO)NC(=O)[C@H](CCCCN)NC(=O)[C@@H](N)[C@@H](C)O)C(=O)NCC(N)=O (H-TKSYWK[X2]G-NH2) | –
6 | 209 | 59 | inactive | H-TKSYWKALG-NH2 | Ratio [7]: 100; inhibition [8]: inactive; inhibition [9]: Active; Ratio (Homo sapiens): 0.66; metabolised at 2 h, 1 µM [10]: 99%

More lines, now with the values behind:

Row | Compound | Activity [1] [%] | Activity [2] [%] | inhibition [3] | further results
7 | CC(=O)NN(C[C@H](C)O)C(=O)NN(CCCCN)C(=O)N[C@@H](CO)C(=O)NN(Cc1ccc(O)cc1)C(=O)NN(CCc1c[nH]c2ccccc12)C(=O)N[C@@H](CCCCN)C(=O)NN(C)C(=O)NN(CC(C)C)C(=O)NCC(N)=O | 42 | 41 | – | –
8 | CC(=O)NN(C[C@H](C)O)C(=O)NN(CCCCN)C(=O)N[C@@H](CO)C(=O)NN(Cc1ccc(O)cc1)C(=O)NN(CCc1c[nH]c2ccccc12)C(=O)N[C@@H](CCCCN)C(=O)N[C@@H](C)C(=O)N[C@@H](CC(C)C)C(=O)NCC(N)=O | 72 | 62 | – | –
9 | CC(=O)N[C@H](C(=O)N[C@@H](CCCCN)C(=O)N[C@@H](CO)C(=O)NN(Cc1ccc(O)cc1)C(=O)NN(CCc1c[nH]c2ccccc12)C(=O)N[C@@H](CCCCN)C(=O)N[C@@H](C)C(=O)N[C@@H](CC(C)C)C(=O)NCC(N)=O)[C@@H](C)O | 102 | 56 | – | –
10 | CC(C)C[C@H](NC(=O)[C@H](C)NC(=O)[C@H](CCCCN)NC(=O)[C@H](Cc1c[nH]c2ccccc12)NC(=O)[C@H](Cc1ccc(O)cc1)NC(=O)[C@H](CO)NC(=O)N(CCCCN)NC(=O)N(N)C[C@H](C)O)C(=O)NCC(N)=O (X1-SYWKALG-NH2) | 193 | 54 | inactive | –
11 | CC(C)CN(NC(=O)N(C)NC(=O)[C@H](CCCCN)NC(=O)[C@H](Cc1c[nH]c2ccccc12)NC(=O)[C@H](Cc1ccc(O)cc1)NC(=O)[C@H](CO)NC(=O)N(CCCCN)NC(=O)N(N)C[C@H](C)O)C(=O)NCC(N)=O (X1-SYWK[X2]G-NH2) | 254 | 57 | inactive | Papp A→B at 5 µM [4]: 0.839 ×10⁻⁶ cm/s; Papp A→B at 10 µM [5]: 0.677 ×10⁻⁶ cm/s; Activity [6]: Non-Toxic; Ratio [7]: 1e+09; Ratio [8]: 10; inhibition [9]: Active; Ratio (Homo sapiens): 2.16; metabolised at 2 h, 1 µM [10]: 6%
